According to ChEMBL document CHEMBL2150952 (J Med Chem, 2011):

Key:
Mus musculus [1] = assay: Antidiabetic activity in diet-induced obese C57BL6 mouse assessed as reduction in glucose AUC at 7 to 10 mg/kg, po administered 1 hr before oral glucose administration measured 2 hrs thereafter; format: functional; details: dose mg/kg 7-10
[2] = Drug uptake in eye of C57BL6 mouse at 10 mg/kg, po measured 6 hrs post dose; format: ADME, organism-based; set-up: dose 10 mg/kg, route oral; details: in vivo
Zone of skin [3] = assay: Drug uptake in skin of Sprague-Dawley rat at 10 mg/kg, po measured 6 hrs post dose; format: ADME, organism-based; set-up: dose 10 mg/kg, route oral; details: in vivo
[4] = Oral bioavailability in mouse; format: ADME, organism-based; details: in vivo
Outline: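 Fasted male C57BL6 mice given 2 mg/kg IV and 10 mg/kg PO. Plasma drug levels measured by LC-MS/MS, mean of n = 3 animals, and PK parameters derived from these.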

Mus musculus [5] = assay: Antidiabetic activity in diet-induced obese C57BL6 mouse assessed as reduction in body weight gain at 20 mg/kg, po BID; format: functional; set-up: scale not given: the % may be the effect or the level left
Outline: (§1)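 Male C57/Bl6 mice were fed a high fat diet for at least 18 weeks from 6 weeks of age, then given vehicle (1% methocel, bid) for 7 days and randomized by body weight. Oral dosing (qd or bid) ran for 28 days, with n = 8–10/group. Body weight, food intake and skin/eye scores were recorded twice weekly.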

[6] = Drug uptake in liver of female rhesus monkey at 5 mg/kg, po measured 6 hrs post dose; format: ADME, organism-based, Macaca mulatta; set-up: dose 5 mg/kg, route oral; details: in vivo
Mus musculus [7] = assay: Antidiabetic activity in diet-induced obese C57BL6 mouse assessed as reduction in glucose AUC at 7 to 30 mg/kg, po administered 1 hr before oral glucose administration measured 2 hrs thereafter; format: functional; details: dose mg/kg 7-30
Outline: (§2)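 Male C57/Bl6 mice were kept on a high fat diet for at least 14 weeks from 6 weeks of age, then fasted 16 h. Compound was given orally 1 h before a 2 g/kg oral glucose load.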

Liver [8] = assay: Drug level in liver of diet-induced obese C57BL6 mouse at 20 mg/kg, po BID; format: ADME, organism-based; set-up: dose 20 mg/kg, route oral; details: in vivo, read-out: Drug uptake
Outline: (§3)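 eDIO mice were dosed orally for 4 weeks, either 20 mg/kg bid or 5 mg/kg qd. Liver, Harderian gland and skin were taken at trough at study termination, and compound concentration was measured by LC-MS.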

[9] = Oral bioavailability in rat; format: ADME, organism-based; details: in vivo
[10] = Drug level in harderian gland of diet-induced obese C57BL6 mouse at 20 mg/kg, po BID; format: ADME, organism-based; set-up: dose 20 mg/kg, route oral; details: in vivo, read-out: Drug uptake; outline: as §3
[11] = Drug uptake in skin of Beagle dog at 5 mg/kg, po measured 6 hrs post dose; format: ADME, organism-based, Canis lupus familiaris, Zone of skin; set-up: dose 5 mg/kg, route oral; details: in vivo
Mus musculus [12] = assay: Antidiabetic activity in diet-induced obese C57BL6 mouse assessed as reduction in glucose AUC at 3 to 7 mg/kg, po administered 1 hr before oral glucose administration measured 2 hrs thereafter; format: functional; details: dose mg/kg 3-7
Zone of skin [13] = assay: Drug uptake in skin of C57BL6 mouse at 10 mg/kg, po measured 6 hrs post dose; format: ADME, organism-based; set-up: dose 10 mg/kg, route oral; details: in vivo
Mus musculus [14] = assay: Antidiabetic activity in po dosed diet-induced obese fasted C57BL6 mouse assessed as increase in glucose clearance administered 1 hr before glucose challenge measured 12 hrs thereafter by OGTT; format: functional; details: in the assay text read “2 hrs” for “12 hrs”; outline: as §2
Mus musculus [15] = assay: Toxicity in diet-induced obese C57BL6 mouse assessed as adverse effect in skin at 20 to 60 mg/kg, po BID measured within 4 weeks; format: organism-based; set-up: dose 20-60 mg/kg, route oral; details: in vivo, 672 h
Outline: (§4)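 Male C57/Bl6 mice on high fat diet for at least 18 weeks from 6 weeks of age. Given 7 days vehicle run-in (1% methocel bid), then randomized by body weight and dosed orally at 20 or 60 mg/kg bid for 28 days (n = 8–10/group). Skin (hair loss/lesion) and eye (squint to closure) scored 0–3 twice weekly.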

Acyl-CoA desaturase 1 [16] = biological target: T1, Acyl-CoA desaturase 1 (Rattus norvegicus, UniProt P07308); assay: Inhibition of SCD-1 activity in Sprague-Dawley rat Hepatocytes expressing organic anion transporting polypeptides assessed as reduction in [I-14C] […] desaturation by scintillation counting; format: cell-based, Hepatocyte
T1 sequence (P07308 whole entry): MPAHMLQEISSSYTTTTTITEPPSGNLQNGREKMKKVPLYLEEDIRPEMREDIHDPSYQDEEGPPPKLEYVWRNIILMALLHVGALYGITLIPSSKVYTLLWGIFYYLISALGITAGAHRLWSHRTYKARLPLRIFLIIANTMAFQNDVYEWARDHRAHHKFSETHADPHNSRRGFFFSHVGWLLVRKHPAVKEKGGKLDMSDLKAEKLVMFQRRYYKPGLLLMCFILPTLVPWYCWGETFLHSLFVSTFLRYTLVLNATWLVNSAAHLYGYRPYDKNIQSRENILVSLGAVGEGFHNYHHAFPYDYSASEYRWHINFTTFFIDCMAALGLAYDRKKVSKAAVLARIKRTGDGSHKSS
Outline: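 Rat hepatocytes (4 × 10^6 cells/mL) were preincubated with compound for 15 min at 37 °C/5% CO2. 14C-stearic acid (final 0.5 μCi/mL) was then added for 1 h with shaking. Cells were washed, hydrolyzed in 2N NaOH at 75 °C for 1 h, acidified and extracted. Radiolabeled oleic and stearic acids were quantified by HPLC with flow scintillation detection. Mean of at least n = 3.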

[17] = Oral bioavailability in dog; format: ADME, organism-based, Canis lupus familiaris; details: in vivo
Liver [18] = assay: Drug uptake in liver of Beagle dog at 5 mg/kg, po measured 6 hrs post dose; format: ADME, organism-based, Canis lupus familiaris; set-up: dose 5 mg/kg, route oral; details: in vivo
Liver [19] = assay: Drug uptake in liver of Sprague-Dawley rat at 10 mg/kg, po measured 6 hrs post dose; format: ADME, organism-based; set-up: dose 10 mg/kg, route oral; details: in vivo
[20] = Drug uptake in eye of Sprague-Dawley rat at 10 mg/kg, po measured 6 hrs post dose; format: ADME, organism-based; set-up: dose 10 mg/kg, route oral; details: in vivo
Liver [21] = assay: Drug uptake in liver of C57BL6 mouse at 10 mg/kg, po measured 6 hrs post dose; format: ADME, organism-based; set-up: dose 10 mg/kg, route oral; details: in vivo
Acyl-CoA desaturase 1 [22] = biological target: T1, Acyl-CoA desaturase 1; assay: Inhibition of SCD-1 activity in Sprague-Dawley rat microsome assessed as reduction in [I-14C] stearoyl CoA desaturation by scintillation counting; format: microsomes
Acyl-CoA desaturase 1 [23] = biological target: T1, Acyl-CoA desaturase 1; assay: Inhibition of rat SCD-1
[24] = Drug uptake in skin of female rhesus monkey at 5 mg/kg, po measured 6 hrs post dose; format: ADME, organism-based, Macaca mulatta, Zone of skin; set-up: dose 5 mg/kg, route oral; details: in vivo
Mus musculus [25] = assay: Inhibition of SCD activity in liver of diet-induced obese C57BL6 mouse assessed as reduction in desaturation induces at 20 mg/kg, po BID administered for 4 weeks; format: functional; details: 672 h
Mus musculus [26] = assay: Toxicity in diet-induced obese C57BL6 mouse assessed as adverse effect in eye at 20 to 60 mg/kg, po BID measured within 4 weeks; format: organism-based; set-up: dose 20-60 mg/kg, route oral; details: in vivo, 672 h; outline: as §4
Mus musculus [27] = assay: Antidiabetic activity in diet-induced obese C57BL6 mouse assessed as reduction in body weight gain at 60 mg/kg, po BID; format: functional; set-up: scale not given: the % may be the effect or the level left; outline: as §1
Mus musculus [28] = assay: Toxicity in diet-induced obese C57BL6 mouse assessed as reduction in food intake at 20 to 60 mg/kg, po BID; format: organism-based; set-up: dose 20-60 mg/kg, route oral; details: in vivo
Outline: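 Obese male C57/Bl6 mice after at least 18 weeks of high fat diet and a 7-day vehicle run-in, randomized by body weight. Dosed orally at 20 or 60 mg/kg bid for 28 days (n = 8–10/group). Food consumption monitored twice weekly.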

[29] = Drug uptake in eye of female rhesus monkey at 5 mg/kg, po measured 6 hrs post dose; format: ADME, organism-based, Macaca mulatta; set-up: dose 5 mg/kg, route oral; details: in vivo
[30] = Apparent permeability across pig LLC-PK1 cells; format: ADME, cell-based, Sus scrofa
[31] = Drug uptake in eye of Beagle dog at 5 mg/kg, po measured 6 hrs post dose; format: ADME, organism-based, Canis lupus familiaris; set-up: dose 5 mg/kg, route oral; details: in vivo

O=C(O)Cn1nnc(-c2cc(N3CCC(Oc4cc(F)ccc4Br)CC3)no2)n1 [MK-8245]
inhibition (INH) (Mus musculus [1]): 60% | Drug uptake [2]: Active | Drug uptake (Zone of skin [3]): Active | bioavailability [4]: 12% | Activity (Mus musculus [5]): 5% | Drug uptake [6]: Active | inhibition (INH) (Mus musculus [7]): 89% | concentration (Liver [8]): 5 µM | bioavailability [9]: 28% | concentration [10]: 900 nM | Drug uptake [11]: Active | inhibition (INH) (Mus musculus [12]): 36% | Drug uptake (Zone of skin [13]): Active | ED50 (Mus musculus [14]): 7 mg/kg | Activity (Mus musculus [15]): Non-toxic | IC50 (Acyl-CoA desaturase 1 [16]): 68 nM | bioavailability [17]: 40% | Drug uptake (Liver [18]): Active | Drug uptake (Liver [19]): Active | Drug uptake [20]: Active | Drug uptake (Liver [21]): Active | IC50 (Acyl-CoA desaturase 1 [22]): 3 nM | IC50 (Acyl-CoA desaturase 1 [23]): 3 nM | Drug uptake [24]: Active | inhibition in vivo at 20 mg/kg (Mus musculus [25]): 63% | Activity (Mus musculus [26]): Non-toxic | Activity (Mus musculus [27]): 5% | Activity (Mus musculus [28]): Non-toxic | Drug uptake [29]: Active | Papp [30]: 3.8 ×10⁻⁶ cm/s | Drug uptake [31]: Active
